Source: publication PMC10787258 (Current Research in Toxicology, 2023)
“Also recorded” adds a separate entry of the source.

Tests used:
thyroid peroxidase = settings: ToxCast in vitro; ref Paul Friedman et al., 2016; cited from earlier work
deiodinase = settings: ToxCast in vitro; ref Olker et al., 2019; cited from earlier work
[1] = test system: juvenile male Sprague-Dawley rats; assay: Eight-day oral exposure, serum thyroid hormones, TSH and thyroid weight; assay type: in vivo, rat
[2] = Body weight, percent growth and general toxicity in 4- and 8-day studies; assay type: in vivo, rat
[3] = cited from earlier work
[4] = Oxyfluorfen quantitation in serum and thyroid gland; assay type: in vivo, rat
Summary of the method: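 Serum came from 4-day gavage (0–500 mg/kg) and male 8-day gavage (PND27–34, 0–62.5 mg/kg); thyroids came from 8-day rats. Serum (60 µL) was spiked with d5-labelled internal standard, equilibrated 30 min at room temperature, then protein-precipitated with acetonitrile. LC/MS/MS used positive ESI in MRM mode with isotope dilution and serum-matched calibration (2.5–5000 ng/ml). LOQ 25 ng/mL serum, 2.5 ng/g thyroid; results below LOQ reported ND.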

liver = settings: 98 % pure technical grade, up to 73 mg/kg; ref U.S. EPA, 2021; cited from earlier work
FRTL-5 cells = settings: any concentration tested up to 100 μM; ref Buckalew et al., 2020; cited from earlier work
hNIS-HEK293T-EPA cells = settings: any concentration tested up to 100 μM; ref Buckalew et al., 2020; cited from earlier work
mouse and rabbit = mouse and rabbit studies; ref U.S. EPA, 2021; cited from earlier work
[5] = higher purity (>98 %) oxyfluorfen; ref RED 2002; 2019; cited from earlier work
thyroid cancer = settings: human epidemiology, California; ref Omidakhsh et al., 2022; cited from earlier work
[6] = test system: juvenile male and female Sprague-Dawley rats; assay: Four-day oral exposure, serum thyroid hormones; assay type: in vivo, rat
Summary of the method: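 Weanling Sprague-Dawley rats arrived PND21 and were fed AIN-93 diet (iodide 225 ng/g). Groups were weight-ranked, n = 6 per sex per dose. Daily oral gavage PND 27–30 at 0, 125, 250 or 500 mg/kg in 1 % methyl cellulose suspension, adjusted to daily body weight. Decapitation ~2 hr after 4th dose. Trunk serum total T4/T3 by RIA kits (LOD 1.24, 0.50 ng/ml). One-way ANOVA, Dunnett's; mean ± SEM.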

[7] = target: T1, human sodium iodide symporter (NIS) (Homo sapiens, UniProt Q92911); assay: hNIS-HEK293T-EPA radioactive iodide uptake; assay type: cell-based
T1 sequence (Q92911 1-643): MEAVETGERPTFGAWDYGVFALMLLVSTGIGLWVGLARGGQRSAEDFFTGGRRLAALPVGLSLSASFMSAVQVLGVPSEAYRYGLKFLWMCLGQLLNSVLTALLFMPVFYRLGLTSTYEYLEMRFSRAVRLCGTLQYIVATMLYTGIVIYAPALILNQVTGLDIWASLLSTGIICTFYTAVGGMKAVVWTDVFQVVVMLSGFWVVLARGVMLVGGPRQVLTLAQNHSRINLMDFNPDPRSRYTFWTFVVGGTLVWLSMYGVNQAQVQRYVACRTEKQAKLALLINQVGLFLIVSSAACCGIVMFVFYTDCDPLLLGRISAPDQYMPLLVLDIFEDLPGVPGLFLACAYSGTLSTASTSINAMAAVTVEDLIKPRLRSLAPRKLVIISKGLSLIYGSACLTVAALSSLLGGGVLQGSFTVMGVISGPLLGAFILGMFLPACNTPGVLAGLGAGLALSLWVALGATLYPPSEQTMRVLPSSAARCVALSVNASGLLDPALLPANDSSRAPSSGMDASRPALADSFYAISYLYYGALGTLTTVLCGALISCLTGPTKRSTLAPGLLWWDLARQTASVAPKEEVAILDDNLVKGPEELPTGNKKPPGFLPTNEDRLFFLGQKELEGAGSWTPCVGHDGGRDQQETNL

[8] = 8 days oral, any treatment group (0.8125 to 62.5 mg/kg)

CCOc1cc(Oc2ccc(C(F)(F)F)cc2Cl)ccc1[N+](=O)[O-] [oxyfluorfen, 2-chloro-1-(3-ethoxy-4-nitrophenoxy)-4(trifluoromethyl)benzene]
Activity in thyroid peroxidase inhibition assay (thyroid peroxidase): no reported thyroid activity | Activity in deiodinase inhibition assay (deiodinase): no reported thyroid activity | LOEL for suppression of serum T4 ([1]; 8-day daily oral exposure): 3.25 mg/kg | NOEL for serum T4 ([1]; 8-day daily oral exposure): 1.625 mg/kg | LOEL for suppression of serum T3 ([1]; 8-day oral exposure): 62.5 mg/kg/day | LOEL for suppression of serum T4 ([1]; 8-day oral exposure): 3.25 mg/kg/day | Serum T3 vs control ([1]; 8 days oral, 62.5 mg/kg): significantly suppressed | Serum T3 vs control ([1]; 8 days oral, 15 and 31.25 mg/kg): non-significant decrease | Serum TSH [1, 8]: no significant differences; also recorded: No significant effects; also recorded: no significant changes | Thyroid weight [1, 8]: No changes; also recorded: no significant differences | Final body weight or percent growth ([2]; 4- or 8-day treatment, any dose, male or female): did not significantly affect | Visible signs of toxicity ([2]; daily observations, all treated animals): no visible signs of toxicity | Tissues with the highest levels of oxyfluorfen ([3]; following acute exposure, ref U.S. EPA, 2019): lung, thyroid, liver, ovaries, kidneys, adrenals and fat | Half-life ([3]; in the rat, ref 2002 RED): approximately 30 h | Serum oxyfluorfen detection ([4]; all treated serum samples, 4- and 8-day studies): detected | Kp at 8 days ([4]; male, Sprague-Dawley, rat, thyroid gland / serum, oral, 62.5 mg/kg): 2 to 3 | Liver tumor incidence (liver): has not shown liver tumor incidence | Cytotoxicity (FRTL-5 cells): no observed cytotoxicity; also recorded: no confounding cytotoxicity | Cytotoxicity (hNIS-HEK293T-EPA cells): no observed cytotoxicity; also recorded: no confounding cytotoxicity | Current guideline NOELs and LOELs (mouse and rabbit): 33 mg/kg | Acute oral, dermal, and inhalation toxicity [5]: low oral toxicity | Association with the occurrence of thyroid cancer (thyroid cancer): increased odds ratio | Decrease in serum T3 ([6]; female, 4 days oral, 125 mg/kg): 18% | Decrease in serum T4 ([6]; female, 4 days oral, 125 mg/kg): ~55% | Serum T3 vs control ([6]; female, 4 days oral, 125 mg/kg): significantly suppressed | Serum T3 vs control ([6]; female, 4 days oral, 250 mg/kg): not significantly suppressed | Serum T3 vs control ([6]; female, 4 days oral, 500 mg/kg): significantly suppressed | Total serum thyroxine (T4) ([6]; male and female, 4 days, all doses (125, 250, 500 mg/kg/day)): suppressed | Decrease in serum T3 ([6]; male, 4 days oral, 125 mg/kg): 35% | Decrease in serum T4 ([6]; male, 4 days oral, 125 mg/kg): 68% | Suppression of serum T3 ([6]; male, 4 days oral, 125 to 500 mg/kg): approximately 30% | Suppression of serum T4 ([6]; male, 4 days oral, all doses (125, 250, 500 mg/kg)): 70% | IC50 [7]: 2000 nM
